This note sets out measurements from ChEMBL document CHEMBL3734718, “Development of new highly potent imidazo[1,2-b]pyridazines targeting Toxoplasma gondii calcium-dependent protein kinase 1” (Eur J Med Chem, 2015).

Series [1] in a line: Inhibition of wild type recombinant Toxoplasma gondii CDPK1 using syntide-2 substrate after 30 mins by Kinase-Glo luminescent assay. For orientation: Kinase-Glo measures the ATP left after a reaction by luminescence.
Series [2] has as its target Cyclin-dependent kinase 5/CDK5 activator 1 (Homo sapiens, UniProt Q00535). Description: Inhibition of human recombinant CDK5/P25 expressed in Escherichia coli using histone H1 substrate after 30 mins by scintillation and luminescence counting method in presence of [gamma-33P]ATP.
Series [3] deals with Receptor-interacting serine/threonine-protein kinase 3 (Homo sapiens, UniProt Q9Y572). Nature of the series: Inhibition of full length human GST-tagged RIPK3 expressed in Spodoptera frugiperda Sf9 cells after 30 mins by scintillation and luminescence counting method in the presence of [gamma-33P]ATP.
Chain of Receptor-interacting serine/threonine-protein kinase 3 (Q9Y572 whole entry): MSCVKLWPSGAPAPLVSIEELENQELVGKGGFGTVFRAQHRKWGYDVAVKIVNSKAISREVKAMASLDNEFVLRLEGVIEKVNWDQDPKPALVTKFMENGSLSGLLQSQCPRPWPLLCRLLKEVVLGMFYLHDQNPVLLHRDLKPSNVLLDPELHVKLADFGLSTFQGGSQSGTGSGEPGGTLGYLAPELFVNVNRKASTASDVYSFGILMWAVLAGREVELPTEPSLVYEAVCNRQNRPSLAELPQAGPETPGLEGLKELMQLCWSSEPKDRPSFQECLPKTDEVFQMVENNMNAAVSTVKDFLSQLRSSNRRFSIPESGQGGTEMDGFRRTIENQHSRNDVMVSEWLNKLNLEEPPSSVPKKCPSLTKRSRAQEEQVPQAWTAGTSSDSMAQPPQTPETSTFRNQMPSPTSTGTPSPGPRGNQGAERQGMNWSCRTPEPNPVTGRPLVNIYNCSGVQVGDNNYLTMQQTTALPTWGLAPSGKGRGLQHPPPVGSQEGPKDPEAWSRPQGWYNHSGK
Series [4] in a line: Inhibition of porcine brain CK1-delta/epsilon using CKS peptide substrate after 30 mins by scintillation and luminescence counting method in presence of [gamma-33P]ATP. The arrangement: species or system Sus scrofa.
In series [5] the target is Glycogen synthase kinase-3 (Sus scrofa, UniProt B2LUN4+I6LNT8). Description: Inhibition of porcine brain GSK-3 alpha/beta using GS-1 substrate after 30 mins by scintillation and luminescence counting method in the presence of [gamma-33P]ATP.
The target of series [6] is T1, Serine/threonine-protein kinase haspin (Homo sapiens, UniProt Q8TF76).
T1 sequence (Q8TF76 whole entry): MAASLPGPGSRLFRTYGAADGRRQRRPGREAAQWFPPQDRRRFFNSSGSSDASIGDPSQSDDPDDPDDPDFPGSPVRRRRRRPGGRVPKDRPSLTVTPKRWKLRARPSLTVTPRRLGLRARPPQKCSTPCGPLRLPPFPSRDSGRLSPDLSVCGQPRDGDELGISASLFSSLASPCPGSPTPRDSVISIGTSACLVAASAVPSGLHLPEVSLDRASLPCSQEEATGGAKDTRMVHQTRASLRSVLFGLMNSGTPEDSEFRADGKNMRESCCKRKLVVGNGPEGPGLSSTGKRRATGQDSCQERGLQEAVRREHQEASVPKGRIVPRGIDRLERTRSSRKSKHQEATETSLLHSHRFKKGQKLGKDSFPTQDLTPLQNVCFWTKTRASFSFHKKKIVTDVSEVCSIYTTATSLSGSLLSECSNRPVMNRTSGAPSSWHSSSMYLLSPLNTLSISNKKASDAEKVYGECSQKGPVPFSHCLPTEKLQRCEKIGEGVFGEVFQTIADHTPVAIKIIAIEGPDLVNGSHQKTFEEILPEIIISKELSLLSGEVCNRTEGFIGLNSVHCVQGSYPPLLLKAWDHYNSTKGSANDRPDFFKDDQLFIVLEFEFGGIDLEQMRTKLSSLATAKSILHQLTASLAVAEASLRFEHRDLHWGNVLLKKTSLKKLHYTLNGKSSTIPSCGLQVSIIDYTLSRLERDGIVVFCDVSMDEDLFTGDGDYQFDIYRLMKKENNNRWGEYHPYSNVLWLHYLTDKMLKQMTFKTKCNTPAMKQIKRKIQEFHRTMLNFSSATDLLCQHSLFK
Nature of the series: Inhibition of human recombinant haspin kinase domain expressed in Escherichia coli BL21-KRX using histone H3 (1 to 21) peptide substrate after 30 mins by scintillation and luminescence counting method in the presence of [gamma-33P]ATP.

The test system of series [7] is Toxoplasma gondii. Description: Antiparasitic activity against Toxoplasma gondii RH tachyzoite expressing beta-galactosidase assessed as inhibition of tachyzoite invasion into human foreskin fibroblast host cells after 96 hrs by colorimetric microtitre assay. Type of series: functional, organism-based. In outline:
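Invasion of HFF host cells by a recombinant T. gondii strain carrying bacterial β-galactosidase was judged indirectly from parasite growth inhibition in a colorimetric microtiter format.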

Series [8] can be described thus: Cytotoxicity against HFF assessed as cell proliferation after 96 hrs by alamar blue reduction assay. Type of series: cell-based. Particulars: human, HFF cells. In outline: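 Non-specific toxicity to HFF host cells was measured by Alamar Blue reduction as a quantitative read-out of cell proliferation, with the CC50 derived.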
On the technique in general: Resazurin is reduced to fluorescent resorufin, in cell work by metabolically active cells.

Series [9] can be described thus: Lipophilicity, log P of the compound. Type of series: physicochemical. Particulars: octanol/water.

Chain of Cyclin-dependent kinase 5/CDK5 activator 1 (Q00535 whole entry): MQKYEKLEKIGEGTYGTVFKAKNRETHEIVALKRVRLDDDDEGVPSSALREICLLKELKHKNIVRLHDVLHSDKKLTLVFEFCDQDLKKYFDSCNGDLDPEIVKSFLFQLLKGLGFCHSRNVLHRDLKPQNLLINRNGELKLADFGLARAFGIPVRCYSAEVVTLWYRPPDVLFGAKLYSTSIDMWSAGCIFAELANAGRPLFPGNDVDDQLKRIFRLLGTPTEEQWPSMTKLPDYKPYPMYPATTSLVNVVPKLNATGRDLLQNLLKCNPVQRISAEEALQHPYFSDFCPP
Chain of Cyclin-dependent kinase 5/CDK5 activator 1 (Q15078 whole entry, further chain): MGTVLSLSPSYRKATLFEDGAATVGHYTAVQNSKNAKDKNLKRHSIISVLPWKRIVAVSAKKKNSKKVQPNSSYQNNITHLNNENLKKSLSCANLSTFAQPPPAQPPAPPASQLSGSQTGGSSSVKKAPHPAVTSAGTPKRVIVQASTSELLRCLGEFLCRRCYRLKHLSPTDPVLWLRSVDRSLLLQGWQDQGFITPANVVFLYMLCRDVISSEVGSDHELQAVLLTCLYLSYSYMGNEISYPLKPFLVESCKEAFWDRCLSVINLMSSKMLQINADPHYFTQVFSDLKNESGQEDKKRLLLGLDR

One may read the IC50 as the concentration at which inhibition is half-maximal. One may read the EC50 as the midpoint of the concentration-response curve. In general, CC50 refers to the concentration that lowers cell viability or growth by half. For `CN1CCN(c2ccc3nc(-c4ccc5c(c4)OCO5)c(-c4ccncc4)n3n2)CC1`, the IC50 was 150 nM in [1]; > 10 µM in [2]; 7.6 µM in series [3]; 0.15 µM in series [4]; > 10 µM in series [5]; > 10 µM in series [6]. In addition, in series [7], the EC50 worked out at 630 nM. The CC50 at 96 h in series [8] was 17.5 µM.

With `COc1cccc(-c2nc3ccc(N4CCN(C)CC4)nn3c2-c2ccncc2)c1`, the IC50 is 9 nM in series [1]; > 10 µM in series [2]; ≥ 10 µM in series [3]; 0.4 µM in series [4]; 8.8 µM in series [5]; > 10 µM in series [6]. In [7], the EC50 was 50 nM. For the same compound, the CC50 at 96 h in series [8] worked out at 38 µM.

In the case of `CN1CCN(c2ccc3nc(-c4cccc(-c5ccccc5)c4)c(-c4ccncc4)n3n2)CC1`, the IC50 in series [1] was 440 nM; in series [2], > 10 µM; in series [3], 0.45 µM; in [4] it was > 10 µM; in series [5], > 10 µM; in series [6], > 10 µM. Also, the EC50 in series [7] was determined as 1000 nM. Also, in series [8], the CC50 at 96 h stood at 10.9 µM.

For orientation: logP means the decadic logarithm of the partition coefficient of the neutral form, usually between octanol and water. With `CCOc1ccc2c(-c3nc4ccc(N5CCN(C)CC5)nn4c3-c3ccncc3)cccc2c1`, the IC50 in series [1] was 910 nM; in series [2], > 10 µM; in [3], 1.7 µM; in [4], > 10 µM; in series [5] it was > 10 µM; in series [6] it was > 10 µM. Besides, the EC50 in series [7] was 1710 nM. In addition, the CC50 at 96 h in [8] was found to be 7.6 µM. Besides, the logP in [9] was determined as 5.

For the compound `CN1CCN(c2ccc3nc(-c4cccc5c4OCCO5)c(-c4ccncc4)n3n2)CC1`, the IC50 in series [1] is 1230 nM; in [2] it was > 10 µM; in series [3], > 10 µM; in series [4] it was 2 µM; in series [5] it was > 10 µM; in series [6] it was > 10 µM. The EC50 in [7] came to 940 nM. Besides, the CC50 at 96 h in [8] was > 50 µM.

With `CN1CCN(c2ccc3nc(-c4cccc5c4OCO5)c(-c4cccnc4)n3n2)CC1`, the IC50 in series [1] is 6500 nM; in series [2], > 10 µM; in series [3] it was > 10 µM; in [4] it was > 10 µM; in series [5] it was > 10 µM; in series [6], > 10 µM. Moreover, the EC50 in series [7] is > 5000 nM. For the same compound, the CC50 at 96 h in series [8] is 35.9 µM.

Regarding `CN1CCN(c2ccc3nc(-c4ccc5ncsc5c4)c(-c4ccncc4)n3n2)CC1`, the IC50 in series [1] is 400 nM; in series [2], > 10 µM; in series [3], > 10 µM; in [4], 0.95 µM; in [5] it was > 10 µM; in [6], > 10 µM. In [7], the EC50 worked out at 1660 nM. In addition, in [8], the CC50 at 96 h was 17.5 µM.

`CN1CCN(c2ccc3nc(-c4ccc(-c5ccccc5)s4)c(-c4ccncc4)n3n2)CC1`: the IC50 in series [1] is 3580 nM; in series [2], > 10 µM; in series [3], > 10 µM; in [4], > 10 µM; in series [5], > 10 µM; in series [6] it was > 10 µM. Moreover, the EC50 in series [7] was found to be 3070 nM. The CC50 at 96 h in [8] was found to be 6.8 µM. The same compound showed a logP in series [9] of 5.

As to `CN1CCN(c2ccc3nc(-c4ccc(C(=O)N5CCOCC5)cc4)c(-c4ccncc4)n3n2)CC1`, the IC50 in series [1] was > 5000 nM; in series [2], > 10 µM; in series [3] it was > 10 µM; in series [4], > 10 µM; in series [5], > 10 µM; in [6] it was > 10 µM. Also, the EC50 in series [7] is > 5000 nM. For the same compound, the CC50 at 96 h in series [8] came to 14.1 µM.

As to `CN1CCN(c2ccc3nc(-c4cccc(C(=O)N5CCOCC5)c4)c(-c4ccncc4)n3n2)CC1`, the IC50 is 3050 nM in [1]; > 10 µM in series [2]; > 10 µM in [3]; > 10 µM in series [4]; > 10 µM in series [5]; 3.9 µM in series [6]. Besides, the EC50 in series [7] was > 5000 nM. For the same compound, the CC50 at 96 h in series [8] was 6.4 µM. For the same compound, the logP in series [9] is < 3.

Consider `CN1CCN(c2ccc3nc(-c4ccc5c(c4)OCCO5)c(-c4ccncc4)n3n2)CC1`, for which the IC50 is 110 nM in [1]; > 10 µM in series [2]; > 10 µM in series [3]; ≥ 10 µM in series [4]; > 10 µM in series [5]; > 10 µM in series [6]. In [7], the EC50 was determined as 490 nM. Besides, the CC50 at 96 h in series [8] is 7.6 µM. Moreover, the logP in [9] was < 3.

As for `CN1CCN(c2ccc3nc(-c4ccc(-c5ccccc5)cc4)c(-c4ccncc4)n3n2)CC1`, the IC50 is 3430 nM in series [1]; > 10 µM in series [2]; > 10 µM in [3]; > 10 µM in series [4]; > 10 µM in series [5]; > 10 µM in [6]. Further, the EC50 in series [7] is > 5000 nM. In addition, in series [8], the CC50 at 96 h was 13.7 µM.

As to `COc1ccc2c(-c3nc4ccc(N5CCN(C)CC5)nn4c3-c3ccncc3)cccc2c1`, the IC50 in series [1] was 500 nM; in series [2], > 10 µM; in [3], 1.2 µM; in series [4], > 10 µM; in series [5] it was > 10 µM; in series [6] it was > 10 µM. The EC50 in series [7] is 2210 nM. In addition, the 50% cytotoxic concentration (CC50) at 96 h in series [8] came out at 20.9 µM.

On to `CN1CCN(c2ccc3nc(-c4cccc5c4OCO5)c(-c4ccccc4)n3n2)CC1`, for which the IC50 in series [1] was 5400 nM; in series [2] it was > 10 µM; in series [3], > 10 µM; in [4] it was ≥ 10 µM; in [5], 2.2 µM; in [6] it was > 10 µM. Besides, the EC50 in series [7] came to 1900 nM. In series [8], the CC50 at 96 h turned out to be 21.9 µM.

As to `CN1CCN(c2ccc3nc(-c4cccc5c4OCO5)c(-c4ccncc4)n3c2)CC1`, the IC50 in [1] was 850 nM; in series [2], > 10 µM; in series [3], > 10 µM; in series [4], > 10 µM; in series [5], > 10 µM; in series [6], > 10 µM. Besides, the EC50 in [7] was > 5000 nM. In addition, in series [8], the CC50 at 96 h is > 50 µM.

For `CN1CCN(c2ccc3nc(-c4cccc(-c5ccsc5)c4)c(-c4ccncc4)n3n2)CC1`, the IC50 in series [1] is 500 nM; in series [2] it was > 10 µM; in [3] it was 0.3 µM; in series [4], ≥ 10 µM; in [5], 7.6 µM; in [6], > 10 µM. The EC50 in [7] was 610 nM. In addition, the CC50 at 96 h in [8] worked out at 6.3 µM. The compound also gave a logP in [9] of 5.

Regarding `CCc1nc(N)nc(N)c1-c1ccc(Cl)cc1` [PYRIMETHAMINE], the EC50 in [7] amounted to 340 nM. For the same compound, the CC50 at 96 h in series [8] is > 50 µM.

Turning to `CC1CN(c2ccc3nc(-c4cccc5c4OCO5)c(-c4ccncc4)n3n2)CC(C)N1C` (stereo unspecified), in [1], the IC50 is 630 nM. Also, in [7], the EC50 stood at 630 nM. Moreover, the CC50 at 96 h in series [8] was > 50 µM.

In the case of `c1cc2c(c(-c3nc4cccnn4c3-c3ccncc3)c1)OCO2`, the IC50 in [1] was 220 nM; in series [2], > 10 µM; in [3] it was 5.5 µM; in series [4], 2.4 µM; in series [5], 3.5 µM; in [6], > 10 µM. Further, in series [7], the EC50 was found to be 1280 nM. In series [8], the CC50 at 96 h was 8.2 µM. For the same compound, the logP in [9] is 5.

On to `CN1CCN(c2ccc3nc(-c4cccc(-c5cccs5)c4)c(-c4ccncc4)n3n2)CC1`, for which the IC50 was 370 nM in series [1]; > 10 µM in series [2]; 0.27 µM in series [3]; 3.1 µM in [4]; 10 µM in series [5]; > 10 µM in series [6]. Moreover, the EC50 in series [7] is 1420 nM. In addition, in [8], the CC50 at 96 h turned out to be 6.7 µM. For the same compound, the logP in series [9] came to 5.
